Results of several laboratories.
Target: Dual specificity protein kinase CLK1 (CLK1, Homo sapiens, UniProt P49759)

The inhibition of Cn1cc(-c2cc(F)cc(N3CCn4c(cc5c4CCCC5)C3=O)c2CO)cc(Nc2ccc(N3CCN(C4COC4)CC3)cn2)c1=O is reported as 11% (enzyme activity, inhibitor; 0.1 µM).
O=c1[nH]c2ccccc2n1C1CCN(Cc2ccc(-c3[nH]c4cc5ncnc5cc4nc3-c3ccccc3)cc2)CC1 gave a remaining signal of 109% (cell-free assay; 0.5 µM).
For Cn1cncc1[C@@](O)(COc1ccc(C#N)cc1-c1ccc(OC(F)(F)F)cc1)c1ccc(C#N)cc1, the remaining binding was 100% (cell-free assay, competition with immobilised ligand; 1 µM).
For Cc1nn(C)cc1-c1nc2c(N3CCN(Cc4ccc(Cl)cc4)CC3)c(Cl)cnc2[nH]1, the remaining binding was 63% (binding, competition with immobilised ligand; 1 µM).
With CC(C)(C)c1cc(C=C(C#N)C#N)cc(Br)c1O the remaining activity was 112% (enzyme activity, inhibitor; 0.5 µM).
With C#Cc1n[nH]c2c(-c3cn([C@@H](C)c4ccccn4)c(=O)[nH]c3=O)cc(F)cc12 the inhibition was 4.1% (enzyme activity, inhibitor; 0.1 µM).
With COc1cc(Nc2ncc(F)c(Nc3ccc4c(n3)NC(=O)C(C)(C)O4)n2)cc(OC)c1OC the inhibition was 92% (binding, competition with immobilised ligand; 10 µM).
Nc1ncc(-c2nc(N3CCOCC3)nc(N3CCOCC3)n2)c(C(F)F)n1 gave a remaining binding of 58% (binding, competition with immobilised ligand; 10 µM).
The remaining binding of COc1ncccc1-c1cnn2ccc(N3CCN(C(=O)OC(C)C)CC3)nc12 is reported as 81% (binding, competition with immobilised ligand; 1 µM).
